The values that follow come from PMC6217710 (Pain Medicine: The Official Journal of the American Academy …, 2018).

The nature of data set [1]: Plasma pharmacokinetics after single oral dose. The class given is in vivo. The settings on record: human, 150 mg.
Data set [2] relates to healthy male subjects. The settings on record: previous data in healthy subjects; cited from earlier work.
The test system of data set [3] is healthy male subjects. The data set can be described thus: Laser-evoked potentials. The format is in vivo, human. The essentials:
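Crossover in 24 healthy CYP2D6 extensive/intermediate-metabolizer males: 4 double-blind, double-dummy single-dose periods with 6-day washouts. Back skin got topical 1% alcoholic capsaicin under occlusion for 25 min, then two CO2-laser rekindling sessions. Each session used ≥13 80-msec laser stimuli at the fixed individual pain-threshold intensity. Vertex EEG (Cz vs right mastoid, artifacts rejected) recorded predose and hourly to 8 h. Value is the N2-P2 amplitude difference vs placebo.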

Data set [4] has as its system healthy male subjects. The data set can be described thus: Postlaser pain visual analog scale. The format is in vivo, human. The settings on record: all subjects. The essentials:
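Measured in the same capsaicin-pretreated back-skin sessions of the 4-period crossover (24 healthy males, double-blind, single doses, 6-day washout). Laser intensity was held at each subject's pain threshold, set on untreated skin during screening. After the laser stimuli, subjects rated pain on a 0–100 mm visual analog scale, expressed as %. Ratings were taken predose and hourly up to 8 h, compared against placebo.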

Data set [5] concerns healthy male subjects. The data set can be described thus: Safety and tolerability. The class given is in vivo, human.

The Tmax is the time from dosing to the highest level. The Cmax is the highest concentration seen after dosing.

Take `CC(C)C[C@H](CN)CC(=O)O` [Pregabalin, pregabalin]: in data set [1], the Tmax was 1.08 h. The molecule also gave a Cmax in data set [1] (mean Cmax, pregabalin 150 mg single oral dose) of 3480 ng/mL. In addition, in the data set on healthy male subjects [2], the “Reductions in PtP amplitudes of LEPs maintained postdose” value was “more than six hours” and the “Start of reductions in PtP amplitudes of LEPs” value is “one to two hours postadministration”. Further, in the data set on healthy male subjects [3] (pregabalin 150 mg single dose vs placebo, all subjects (n = 24)), the “Difference in LEP N2-P2 PtP amplitudes” value is reported as “–3.30 μV”. In the data set with healthy male subjects [3] (pregabalin 150 mg, overall, all subjects), the “LEP N2-P2 PtP amplitude value” is recorded as 26.7 μV. In addition, the “Difference in VAS pain” value in the data set with healthy male subjects [4] (pregabalin 150 mg vs placebo) is “–9.90%”. For the same molecule, in the data set with healthy male subjects [4] (pregabalin 150 mg), the VAS pain score is recorded as 36.6%. For the same molecule, in the data set on healthy male subjects [5] (during treatment with pregabalin 150 mg), the “Subjects who reported TEAEs” value stood at 50%. In the data set with healthy male subjects [5] (pregabalin 150 mg (n = 24)), the “Any TEAE” value is 12 (50) No. (%), the Dizziness was 6 (25) No. (%), the “Drug-related TEAE” value is on record as 12 (50) No. (%) and the Fatigue is on record as 4 (17) No. (%). Besides, in the data set on healthy male subjects [5] (pregabalin 150 mg (n = 24)), the Headache was 0 No. (%), the Nausea was 1 (4) No. (%), the “Serious TEAE” value is 0 No. (%) and the Somnolence was 1 (4) No. (%). Further, in the data set with healthy male subjects [5] (pregabalin 150 mg (n = 24)), the Vertigo is 3 (13) No. (%).
